# In PubChem BioAssay:
# Unmarked numbers belong to inactive results. Results filed as inconclusive are left out. Calls of active or inactive are those of the source.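 How the source made its calls, unless noted: active means RAM network inhibition above 8.4% in each of two replicates, 3 SD over the compound average; inconclusive means above 8.4% inhibition in only one replicate; inactive means 8.4% inhibition or less in each replicate.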
# Key:
# [1] = S. cerevisiae growth inhibition in permissive medium (OD615), pilot counter-assay for S. cerevisiae lifespan shortening project, permissive growth control (AID 705;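 active means growth inhibition above 25% in both replicates, a cutoff set 3 SD above the mean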); conditions: OD615, 24 h, at 10 µM, active compounds read high
# Outline: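 Test system: Saccharomyces cerevisiae strain carrying genetically modified DeaD replicative-lifespan system; buffer or medium: SC raffinose/galactose permissive medium; dosing: one dose 10 µM, DMSO 0.25% final; times: 24 h exposure, 30 °C; measured by: OD at 615 nm; read-out basis: growth inhibition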
# [2] = S. cerevisiae growth inhibition in restrictive medium, OD615, pilot screen, restrictive growth control, yeast lifespan reduction project (AID 706;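 active means growth inhibition above a set limit, 3 SD over mean compound inhibition, in both replicates, cut at about 43% in these data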;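 further: modified DeaD lifespan yeast strain shifted to restrictive glucose medium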); conditions: OD615, 48 h, at 10 µM, active compounds read high
# Outline: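 material = engineered S. cerevisiae DeaD strain | buffer or medium = glucose-based CSMM-D restrictive medium | dosing = one concentration, 10 µM final, 0.25% DMSO | schedule = 4 h pre-growth plus 48 h compound exposure, 30 °C | detection = OD615 absorbance reading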
# [3] = doxorubicin toxicity protection in MRP-1 cells – H69AR cells, CellTiter-Glo, duplicate, MRP-1 activator project, pilot screen (AID 807;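 active means viability increase at or above a cutoff of the median across tested compounds plus 3 SD, cut at about 8.5% in these data, passing the limit was not always enough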;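 further: compound pretreatment 18-22 h then 72 h combined with doxorubicin; 0% = doxorubicin alone and 100% = vehicle without doxorubicin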); conditions: H69AR viability with doxorubicin, CellTiter-Glo luminescence; at 10 µM; active compounds read high
# [4] = viability of HCT116 without oncogenic beta-catenin – human colon tumor cells, pilot screen (AID 823;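 active means cell viability at or below a set limit in both duplicate runs, the limit being the all-compound median minus 4 SD, cut at about 23% in these data, passing the limit was not always enough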;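 further: 0% = wells killed by 20 µM Hyamine and 100% = untreated DMSO cell wells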); conditions: HCT116 beta-catenin knockout viability, CellTiter-Glo, 60 h; at 10 µM; active compounds read low
# [5] = viability of PTEN-null HCT116 cells – cell-based, HCT116 clonal line, CellTiter-Glo, pilot screen (AID 824;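 active means viability at or below 27.92% in each of two runs, the all-compound median minus 4 SD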;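 further: 0% = 20 µM Hyamine control and 100% = vehicle cell control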); conditions: HCT116 PTEN-deleted viability, 60 h, at 10 µM, active compounds read low
# [6] = RAM pathway blockade in budding yeast – dse1pr::URA3 reporter, 5-FOA selection, pilot screen (AID 869;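 active means inhibition over a set limit, the all-compound mean plus 3 SD, in both replicate runs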;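 further: 0% = DMSO wells with no growth and 100% = 10 µM 1-NA-PP1 with full growth; RAM network block rescues cells from 5-FOA so hits raise OD615 growth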); conditions: S. cerevisiae dse1pr::URA3 5-FOA growth, OD615, 2 d; at 10 µM; active compounds read high; strain carries analog-sensitive mutant Cbk1 kinase
# [7] = RAM signaling pathway blockade in yeast – S. cerevisiae, Pdr1DBD-CYC8 efflux-inhibited sensitized strain, primary screen (AID 1298);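 further: 0% = DMSO untreated cells without growth and 100% = 10 µM 1-NA-PP1 full growth; higher means more yeast growth rescued from 5-FOA killing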; conditions: S. cerevisiae cbk1-as DSE1-URA3 strain, 5-FOA growth OD615, 2 d; at 50 µM; active compounds read high
Compound,growth inhibition [1],growth inhibition [2],viability increase [3],viability [4],viability [5],inhibition [6],RAM network inhibition [7]
CCOc1ccc(-n2c(Cc3cc(=O)[nH]c(=O)[nH]3)nnc2SCc2cccnc2)cc1,2.83%,5.83%,1.08%,107%,105%,1.84%,0.84%
COCCN(C(=O)Nc1ccccc1)C(C)c1cccnc1 (centres undefined),9.6%,-1.42%,-2.41%,93.5%,97.5%,1.54%,-1.08%
COc1ccc(-c2nc(CS(=O)CC(=O)NCc3ccco3)c(C)o2)cc1OC (centres undefined),1.38%,-5.82%,-4.57%,83.4%,84.6%,0.205%,4.18%
Cc1nc2ccc(NC(=O)c3ccc(S(=O)(=O)N4CCOCC4)cc3)cc2s1,-2.22%,-2.84%,0.28%,95.3%,93.8%,3.07%,4.83%
O=C(Cn1c(=O)n(-c2ccccc2)c(=O)n1CC(=O)N1CCCCC1)N1CCCCC1,-8.76%,-2.77%,-0.69%,107%,96.4%,0.495%,0.57%
c1ccc2c(c1)nc(N1CCOCC1)c1nnnn12,-7.82%,-4.7%,-3.18%,109%,103%,1.38%,10.4%
CCCn1c2ccccc2c2cc(C(=O)O)ccc21,-20.7%,-6%,-3.03%,106%,93.5%,1.95%,2.82%
Clc1ccccc1N1CCN(c2ncnc3nc[nH]c23)CC1,7.42%,-4.18%,-1.4%,95%,95.7%,4.08%,5.77%
c1ccc(COc2ccc(Nc3ncnc4nc[nH]c34)cc2)cc1,-2.53%,7.49%,-0.86%,85.7%,83%,0.435%,4.8%
CC(C)(Oc1ccc(-c2ccco2)cc1)C(=O)O,-0.405%,0.705%,-0.38%,97.8%,96.8%,0.31%,1.07%
CN1CCN(Cc2ccc(-c3ccc(Cl)cc3)o2)CC1,-15.8%,-22.6%,-2.14%,86.1%,102%,1.56%,2.49%
COC(=O)c1ccc(N2C(=O)CC(Sc3n[nH]c(C)n3)C2=O)cc1 (centres undefined),38.2% (active),19%,1.12%,96.6%,93.2%,1.42%,2.32%
COc1ccc(CN2CCNC(=O)C2CC(=O)O)cc1OC (centres undefined),-14.2%,-7.95%,1.18%,105%,101%,0.38%,-0.52%
COc1cc2c(C(=O)NCc3ccccn3)cn(C)c(=O)c2cc1OC,-8.38%,-2.63%,-1.1%,102%,95.3%,1.86%,1.07%
CC(=O)N1CCC(Nc2ccc(C)cc2)CC1,-15.6%,-9.18%,0.99%,101%,97.3%,-0.41%,1.48%
COc1ccccc1C(=O)n1nc(C)cc1C,-3.16%,-0.83%,0.58%,92%,95.8%,-0.645%,3.78%
CCOCCCNC(=O)c1cccs1,-5.41%,-4.17%,-1.31%,91%,94.4%,2.22%,0.76%
CCOC(=O)C1CCCN(C(=O)c2ccccc2Oc2ccccc2)C1 (centres undefined),-6.35%,-9.14%,-1.3%,91.1%,102%,0.545%,1.27%
COc1ccc(C2CC(c3ccc(F)cc3)Nc3nc(N)nn32)cc1OC (centres undefined),-0.9%,4.9%,-0.13%,102%,92.4%,1.21%,7.75%

Compound,growth inhibition [1],growth inhibition [2],viability increase [3],viability [4],viability [5],inhibition [6],RAM network inhibition [7]
CCOC(=O)Cn1c(C)cc(=O)c2cccc(C)c21,-19.8%,-12.9%,0.49%,92%,96.9%,0.035%,1.15%
O=C1c2ccccc2C(Nc2ccc(Cl)cn2)N1c1ccccn1 (centres undefined),-15.4%,0.32%,-4.01%,75.1%,81.1%,2.39%,8.97%
CC(C)CCNC(=O)C1C2C=CC3(CN(Cc4ccccc4Cl)C(=O)C13)O2 (centres undefined),-8.87%,-13.5%,-3.35%,103%,98.3%,0.82%,8.03%
COc1ccc(-c2nnc(NC(=O)c3ccccc3C)o2)cc1,-8.78%,-11.7%,-2.73%,27.6%,25.3% (active),1.86%,0.11%
CCOc1ccccc1Nc1nc2ccccc2n2cnnc12,-17%,-2.87%,-6.33%,81.6%,85.7%,3.04%,6.66%
O=C(NC1CCCCC1)N1CCC(n2c(=O)[nH]c3ccccc32)CC1,-8.88%,-10.8%,1.07%,91.1%,89.6%,2.25%,5.7%
COc1cccc(Nc2cc(C)nc3nc(C)nn23)c1,-0.125%,4.21%,-1.69%,108%,97.6%,1.68%,2.37%
CCN(c1ccccc1)c1cc(C)nc2nc(C)nn12,-17%,-3.25%,-3.84%,106%,96.7%,1.6%,4.74%
O=C(CCc1ccccc1)N1CCN(CCO)CC1,-4.45%,9.8%,0.6%,101%,110%,0.715%,3.71%
O=C1CCCc2sc3c(c2N1)CCCCC3,-3.24%,2.17%,-0.35%,98.3%,91.6%,1.12%,3.61%
CC(=O)c1ccc(OCC(O)CN2CCOCC2)cc1 (centres undefined),-11.4%,10.1%,0.28%,103%,90.7%,2.42%,0.84%
CSCCC1(C(=O)O)NC(c2ccccc2O)C2C(=O)N(C(C)C)C(=O)C21 (centres undefined),2.37%,11.6%,-1.09%,102%,94.7%,0.875%,3.49%
CCN(CC)c1cc(C)c2cc(NC(=O)CNC(C)=O)ccc2n1,-10.4%,-8.29%,-2.37%,90%,91.1%,1.11%,2.59%
Cc1nc2sc(C(c3ccco3)N3CCN(c4ccc(F)cc4)CC3)c(O)n2n1 (centres undefined),0.055%,-7.21%,-0.62%,107%,99.9%,1.52%,3.54%
Cc1ccc(CNC(=O)C2CCCN(c3nc4ccccc4o3)C2)cc1 (centres undefined),-20.4%,-13.5%,1.29%,101%,98.9%,0.85%,5.43%
CCN(CCNC(=O)Cn1cc2c(n1)CCCC2)c1ccccc1,-4.85%,-6.55%,0.42%,109%,93.5%,2.4%,0.1%
CCOCCOC(=O)C1=C(C)NC2=C(C(=O)CC(c3cccs3)C2)C1c1ccsc1 (centres undefined),-1.18%,2.17%,-1.94%,93.5%,89.2%,2.27%,6.89%
COc1ccc(C)cc1NC(=O)CSc1nnc(-c2ccc(OC)c(OC)c2)n1N,3.19%,14%,-1.57%,102%,98.9%,0.235%,7.82%
